In paper PMC4415995 (Advances in Therapy, 2015):
Marks after values point to notes of the source that are not given here.

Assays:
Type in all cases: in vivo, human
[1] = system: Japanese patients with T2DM; assay: Urinary glucose excretion
In short: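 Dosing was once daily, 0.5–5 mg or placebo, before a standardized ~600 kcal breakfast. Read-outs were 24-h cumulative UGE, total UGE and per-interval UGE rate, plus change from Day −1. LS mean difference vs placebo with 95% CI.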

[2] = system: Japanese patients with T2DM; assay: Serum insulin concentrations, 7-day once-daily dosing
[3] = system: Japanese patients with T2DM; assay: Urine volume, water intake and body weight, 7-day once-daily dosing

CCOc1ccc(Cc2cc([C@@H]3S[C@H](CO)[C@@H](O)[C@H](O)[C@H]3O)c(OC)cc2C)cc1 [Luseogliflozin, (1S)-1,5-anhydro-1-[5-(4-ethoxybenzyl)-2-methoxy-4-methylphenyl]-1-thio-D-glucitol]
Least-squares mean difference in 24-h UGE vs placebo ([1]; 5 mg OD, Day 7): 101 g/day | UGE0–24h ([1]; 5 mg OD, Day 7): 120 ± 33.1 g | UGE0–24h LS mean difference vs placebo (95% CI) ([1]; 5 mg OD, Day 7): 101 (80.7, 122)* g | UGE0–24h LS mean difference vs placebo (95% CI) ([1]; 5 mg OD, Day 7, listed as luseogliflozin): 101 g | time for UGE to return toward the baseline value after treatment discontinuation ([1]; each dose group): 1 to 3 days | Serum insulin AUC0–4h (after breakfast) ([2]; 0.5 mg OD, Day 1): 95.0 ± 33.9 μIU h/mL | Serum insulin AUC0–4h (after breakfast) LS mean difference vs placebo (95% CI) ([2]; 0.5 mg OD, Day 1): −13.8 (−43.1, 15.6) μIU h/mL | Serum insulin AUC0–4h (after breakfast) ([2]; 0.5 mg OD, Day 7): 81.4 ± 39.4 μIU h/mL | Serum insulin AUC0–4h (after breakfast) LS mean difference vs placebo (95% CI) ([2]; 0.5 mg OD, Day 7): −32.3 (−62.8, −1.82)* μIU h/mL | Serum insulin AUC0–4h (after breakfast) ([2]; 1 mg OD, Day 1): 161 ± 67.9 μIU h/mL | Serum insulin AUC0–4h (after breakfast) LS mean difference vs placebo (95% CI) ([2]; 1 mg OD, Day 1): −12.1 (−39.4, 15.3) μIU h/mL | Serum insulin AUC0–4h (after breakfast) ([2]; 1 mg OD, Day 7): 125 ± 43.4 μIU h/mL | Serum insulin AUC0–4h (after breakfast) LS mean difference vs placebo (95% CI) ([2]; 1 mg OD, Day 7): −36.1 (−64.5, −7.72)* μIU h/mL | Serum insulin AUC0–4h (after breakfast) ([2]; 2.5 mg OD, Day 1): 101 ± 56.1 μIU h/mL | Serum insulin AUC0–4h (after breakfast) LS mean difference vs placebo (95% CI) ([2]; 2.5 mg OD, Day 1): −32.7 (−60.4, −4.93)* μIU h/mL | Serum insulin AUC0–4h (after breakfast) ([2]; 2.5 mg OD, Day 7): 75.1 ± 29.4 μIU h/mL | Serum insulin AUC0–4h (after breakfast) LS mean difference vs placebo (95% CI) ([2]; 2.5 mg OD, Day 7): −56.7 (−85.4, −27.9)* μIU h/mL | Serum insulin AUC0–4h (after breakfast) ([2]; 5 mg OD, Day 1): 190 ± 118 μIU h/mL | Serum insulin AUC0–4h (after breakfast) LS mean difference vs placebo (95% CI) ([2]; 5 mg OD, Day 1): −17.0 (−44.8, 10.8) μIU h/mL | Serum insulin AUC0–4h (after breakfast) ([2]; 5 mg OD, Day 7): 157 ± 82.5 μIU h/mL | Serum insulin AUC0–4h (after breakfast) LS mean difference vs placebo (95% CI) ([2]; 5 mg OD, Day 7): −28.6 (−57.5, 0.198) μIU h/mL | Body weight (24 h after dose) ([3]; 0.5 mg OD, Day 1): 67.49 ± 14.32 kg | Body weight (24 h after dose) LS mean difference vs placebo (95% CI) ([3]; 0.5 mg OD, Day 1): −0.19 (−0.58, 0.20) kg | Urine volume ([3]; 0.5 mg OD, Day 1): 3148.1 ± 718.5 mL/day | Urine volume LS mean difference vs placebo (95% CI) ([3]; 0.5 mg OD, Day 1): 456.1 (−212.4, 1124.7) mL/day | Water intake ([3]; 0.5 mg OD, Day 1): 2694.4 ± 936.4 mL/day | Water intake LS mean difference vs placebo (95% CI) ([3]; 0.5 mg OD, Day 1): 131.8 (−455.8, 719.3) mL/day | Body weight (24 h after dose) ([3]; 0.5 mg OD, Day 7): 66.76 ± 14.29 kg | Body weight (24 h after dose) LS mean difference vs placebo (95% CI) ([3]; 0.5 mg OD, Day 7): −0.45 (−1.14, 0.24) kg | Urine volume ([3]; 0.5 mg OD, Day 7): 3053.3 ± 1067.7 mL/day | Urine volume LS mean difference vs placebo (95% CI) ([3]; 0.5 mg OD, Day 7): 303.5 (−208.4, 815.3) mL/day | Water intake ([3]; 0.5 mg OD, Day 7): 2686.4 ± 929.1 mL/day | Water intake LS mean difference vs placebo (95% CI) ([3]; 0.5 mg OD, Day 7): 175.8 (−407.1, 758.7) mL/day | Body weight (24 h after dose) ([3]; 1 mg OD, Day 1): 71.71 ± 18.26 kg | Body weight (24 h after dose) LS mean difference vs placebo (95% CI) ([3]; 1 mg OD, Day 1): −0.31 (−0.68, 0.07) kg | Urine volume ([3]; 1 mg OD, Day 1): 3284.5 ± 653.4 mL/day | Urine volume LS mean difference vs placebo (95% CI) ([3]; 1 mg OD, Day 1): 723.8 (76.7, 1370.9)* mL/day | Water intake ([3]; 1 mg OD, Day 1): 3023.8 ± 883.4 mL/day | Water intake LS mean difference vs placebo (95% CI) ([3]; 1 mg OD, Day 1): 513.6 (−54.5, 1081.7) mL/day | Body weight (24 h after dose) ([3]; 1 mg OD, Day 7): 71.01 ± 18.10 kg | Body weight (24 h after dose) LS mean difference vs placebo (95% CI) ([3]; 1 mg OD, Day 7): −0.51 (−1.17, 0.14) kg | Urine volume ([3]; 1 mg OD, Day 7): 2421.0 ± 795.6 mL/day | Urine volume LS mean difference vs placebo (95% CI) ([3]; 1 mg OD, Day 7): −174.9 (−670.3, 320.5) mL/day | Water intake ([3]; 1 mg OD, Day 7): 2400.4 ± 583.5 mL/day | Water intake LS mean difference vs placebo (95% CI) ([3]; 1 mg OD, Day 7): −64.4 (−628, 499.2) mL/day | Body weight (24 h after dose) ([3]; 2.5 mg OD, Day 1): 67.43 ± 7.73 kg | Body weight (24 h after dose) LS mean difference vs placebo (95% CI) ([3]; 2.5 mg OD, Day 1): −0.53 (−0.91, −0.15)* kg | Urine volume ([3]; 2.5 mg OD, Day 1): 3511.4 ± 522.9 mL/day | Urine volume LS mean difference vs placebo (95% CI) ([3]; 2.5 mg OD, Day 1): 643.8 (−3.8, 1291.3) mL/day | Water intake ([3]; 2.5 mg OD, Day 1): 2964.0 ± 940.1 mL/day | Water intake LS mean difference vs placebo (95% CI) ([3]; 2.5 mg OD, Day 1): −161.3 (−733.9, 411.4) mL/day | Body weight (24 h after dose) ([3]; 2.5 mg OD, Day 7): 66.70 ± 7.84 kg | Body weight (24 h after dose) LS mean difference vs placebo (95% CI) ([3]; 2.5 mg OD, Day 7): −0.79 (−1.46, −0.12)* kg | Urine volume ([3]; 2.5 mg OD, Day 7): 3048.5 ± 868.2 mL/day | Urine volume LS mean difference vs placebo (95% CI) ([3]; 2.5 mg OD, Day 7): 92.9 (−402.9, 588.6) mL/day | Water intake ([3]; 2.5 mg OD, Day 7): 3049.1 ± 856.6 mL/day | Water intake LS mean difference vs placebo (95% CI) ([3]; 2.5 mg OD, Day 7): 46.5 (−521.6, 614.6) mL/day | Body weight (24 h after dose) ([3]; 5 mg OD, Day 1): 70.96 ± 9.34 kg | Body weight (24 h after dose) LS mean difference vs placebo (95% CI) ([3]; 5 mg OD, Day 1): −0.74 (−1.11, −0.36)* kg | Urine volume ([3]; 5 mg OD, Day 1): 3939.8 ± 1386.0 mL/day | Urine volume LS mean difference vs placebo (95% CI) ([3]; 5 mg OD, Day 1): 888.4 (235, 1541.8)* mL/day | Water intake ([3]; 5 mg OD, Day 1): 3256.8 ± 1581.7 mL/day | Water intake LS mean difference vs placebo (95% CI) ([3]; 5 mg OD, Day 1): 17.3 (−558.5, 593.1) mL/day | Body weight (24 h after dose) ([3]; 5 mg OD, Day 7): 70.24 ± 9.09 kg | Body weight (24 h after dose) LS mean difference vs placebo (95% CI) ([3]; 5 mg OD, Day 7): −0.97 (−1.62, −0.31)* kg | Urine volume ([3]; 5 mg OD, Day 7): 3471.4 ± 1204.5 mL/day | Urine volume LS mean difference vs placebo (95% CI) ([3]; 5 mg OD, Day 7): 300.4 (−199.9, 800.6) mL/day | Water intake ([3]; 5 mg OD, Day 7): 3141.0 ± 1387.3 mL/day | Water intake LS mean difference vs placebo (95% CI) ([3]; 5 mg OD, Day 7): 38.5 (−532.7, 609.8) mL/day
